Data on one molecule can be found in ChEMBL document CHEMBL3779826, “Converting maslinic acid into an effective inhibitor of acylcholinesterases” (Eur J Med Chem, 2015).

Some results are limits rather than exact numbers.

In test [1] the target is Acetylcholinesterase (Electrophorus electricus) (UniProt O42275). In words: Inhibition of Electrophorus electricus AChE at 5 uM using acetylthiocholine iodide as substrate preincubated for 20mins before the addition of substrate by Ellman's method. The gist of the method:
(§1)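 Ellman assay: enzyme in Tris-HCl pH 8.0 with NaN3, plus DTNB (3 mM stock with NaCl and MgCl2), was preincubated with compound at 30 °C for 20 min. Thiocholine substrate was then added and absorbance at 415 nm recorded at 30 °C for 30 min at 1-min intervals, in triplicate. Residual DMSO below 0.5%.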
(DTNB colorimetry detects thiols as they appear.)

Test [2] addresses Cholinesterase (Equus caballus) (UniProt P81908). In words: Inhibition of equine serum BChE at 5 uM using butyrylthiocholine iodide as substrate preincubated for 20mins before the addition of substrate by Ellman's method. In outline:
as §1

Test [3] deals with Carbonic anhydrase 2 (Bos taurus) (UniProt P00921). The test is described as follows: Inhibition of bovine erythrocte carbonic anhydrase 2 at 5 uM.
A further test addresses Cholinesterase (Equus caballus, UniProt P81908). In words: Inhibition of equine serum BChE using butyrylthiocholine iodide as substrate preincubated for 20mins before the addition of substrate by Ellman's method. Conditions: read-out: Ki.
In a further test the target is Acetylcholinesterase (Electrophorus electricus, UniProt O42275). In words: Inhibition of Electrophorus electricus AChE using acetylthiocholine iodide as substrate preincubated for 20mins before the addition of substrate by Ellman's method.
In another test the test system is Candida antarctica. In words: Inhibition of Candida antarctica lipase at 5 uM using 4-NA as substrate preincubated for 20 mins before the addition of substrate. In outline:
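Candida antarctica lipase in 50 mM Tris-HCl pH 8.0 was preincubated with compound at 37 °C for 20 min. Reaction started with 4-NA ([…] as added). Absorbance at 415 nm was read kinetically at 37 °C for 10 min at 1-min intervals. Relative inhibition was taken as the ratio of linear-range slopes, compound over blank.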

Sequence of Acetylcholinesterase (O42275 whole entry): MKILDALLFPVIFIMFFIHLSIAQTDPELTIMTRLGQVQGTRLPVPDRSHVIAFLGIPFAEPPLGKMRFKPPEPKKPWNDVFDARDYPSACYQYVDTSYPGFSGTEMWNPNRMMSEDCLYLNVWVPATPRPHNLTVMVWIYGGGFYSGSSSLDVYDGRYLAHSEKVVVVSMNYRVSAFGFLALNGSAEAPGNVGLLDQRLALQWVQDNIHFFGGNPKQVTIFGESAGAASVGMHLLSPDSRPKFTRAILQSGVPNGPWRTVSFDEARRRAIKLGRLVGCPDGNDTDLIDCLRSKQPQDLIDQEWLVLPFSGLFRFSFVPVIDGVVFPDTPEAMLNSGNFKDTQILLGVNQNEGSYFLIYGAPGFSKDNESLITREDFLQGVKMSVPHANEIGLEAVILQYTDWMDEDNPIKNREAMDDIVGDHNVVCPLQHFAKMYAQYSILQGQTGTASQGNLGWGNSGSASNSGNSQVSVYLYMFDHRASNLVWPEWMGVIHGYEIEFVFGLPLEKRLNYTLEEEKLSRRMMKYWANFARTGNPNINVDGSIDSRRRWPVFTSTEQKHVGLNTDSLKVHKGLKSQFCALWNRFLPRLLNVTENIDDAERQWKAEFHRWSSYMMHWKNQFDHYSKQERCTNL
Sequence of Cholinesterase (Equus caballus) (P81908 whole entry): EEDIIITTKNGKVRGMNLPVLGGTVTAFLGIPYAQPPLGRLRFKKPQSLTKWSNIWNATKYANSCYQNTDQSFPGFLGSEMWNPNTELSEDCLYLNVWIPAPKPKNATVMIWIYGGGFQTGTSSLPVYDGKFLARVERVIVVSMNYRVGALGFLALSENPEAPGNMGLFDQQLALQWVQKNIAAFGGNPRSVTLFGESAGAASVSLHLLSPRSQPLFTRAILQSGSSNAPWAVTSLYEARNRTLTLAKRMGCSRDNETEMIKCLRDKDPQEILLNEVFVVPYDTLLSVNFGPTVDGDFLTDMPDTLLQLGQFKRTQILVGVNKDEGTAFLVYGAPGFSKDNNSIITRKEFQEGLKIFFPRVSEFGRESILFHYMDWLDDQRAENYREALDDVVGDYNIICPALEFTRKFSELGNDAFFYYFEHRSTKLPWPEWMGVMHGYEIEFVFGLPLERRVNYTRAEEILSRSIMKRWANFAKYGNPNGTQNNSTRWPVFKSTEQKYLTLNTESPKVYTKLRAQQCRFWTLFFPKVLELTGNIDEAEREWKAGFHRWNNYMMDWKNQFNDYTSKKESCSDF
Sequence of Cholinesterase (P81908 whole entry): as above
Sequence of Carbonic anhydrase 2 (Bos taurus) (P00921 2-260 limits assumed): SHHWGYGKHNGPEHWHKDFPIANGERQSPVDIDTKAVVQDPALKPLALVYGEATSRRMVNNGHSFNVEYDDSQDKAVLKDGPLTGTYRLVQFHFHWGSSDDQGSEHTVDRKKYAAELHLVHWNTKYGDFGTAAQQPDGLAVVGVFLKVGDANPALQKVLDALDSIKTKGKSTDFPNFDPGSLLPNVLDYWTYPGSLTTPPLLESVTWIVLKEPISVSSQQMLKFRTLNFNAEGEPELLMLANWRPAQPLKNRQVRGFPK
Sequence of Acetylcholinesterase (Electrophorus electricus) (O42275 24-633 limits assumed): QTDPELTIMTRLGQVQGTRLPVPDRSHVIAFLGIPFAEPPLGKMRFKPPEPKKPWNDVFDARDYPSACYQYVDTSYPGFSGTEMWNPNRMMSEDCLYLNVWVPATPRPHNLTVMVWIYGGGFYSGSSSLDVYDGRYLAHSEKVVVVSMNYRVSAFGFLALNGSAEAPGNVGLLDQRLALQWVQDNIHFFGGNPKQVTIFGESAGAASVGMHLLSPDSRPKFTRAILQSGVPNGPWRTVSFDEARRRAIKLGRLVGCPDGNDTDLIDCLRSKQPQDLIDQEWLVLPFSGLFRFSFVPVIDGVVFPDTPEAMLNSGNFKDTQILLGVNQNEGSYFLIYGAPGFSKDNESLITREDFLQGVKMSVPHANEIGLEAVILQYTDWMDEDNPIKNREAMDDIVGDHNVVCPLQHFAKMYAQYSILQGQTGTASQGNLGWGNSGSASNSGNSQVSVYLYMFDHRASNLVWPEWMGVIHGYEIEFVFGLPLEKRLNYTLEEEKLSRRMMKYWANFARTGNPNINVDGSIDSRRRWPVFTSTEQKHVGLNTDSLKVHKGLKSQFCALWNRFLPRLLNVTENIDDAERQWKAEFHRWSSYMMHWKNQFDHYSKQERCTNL

Broadly, the inhibition is how much of the control response was suppressed. One may read the Ki as the dissociation constant of the complex between target and ligand, obtained from inhibition or displacement. What is called IC50 is the midpoint of a concentration-inhibition curve. As for `CC1(C)CC[C@]2(C(=O)OCCCCCl)CC[C@]3(C)C(=CC[C@@H]4[C@@]5(C)C[C@@H](O)[C@H](O)C(C)(C)[C@@H]5CC[C@]43C)[C@@H]2C1`, the inhibition in test [1] was determined as 79%; in test [2], 0%; in test [3], 0%; in the test on Candida antarctica it was 0%. The inhibition constant (Ki) on Cholinesterase was > 10 µM; on Acetylcholinesterase (read-out: Ki), 1.68 µM. Besides, the IC50 at Acetylcholinesterase was determined as 10.5 µM.
